ChEMBL document CHEMBL1149769, “Synthesis and antimicrobial activity of some novel derivatives of benzofuran: part 2. The synthesis and antimicrobial activity of some novel 1-(1-benzofuran-2-yl)-2-mesitylethanone derivatives” (2008)
Values after ≈ are worked out from the molar mass of the structure shown.

How the values were obtained:
Type in all cases: functional
Staphylococcus aureus = assay: Antimicrobial activity against Staphylococcus aureus ATCC 6538
Procedure, shortened: (§1)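 Bacteria were subcultured on blood agar for 24 h at 37 °C, then tested by broth microdilution in cation-adjusted Mueller-Hinton broth. Compounds were in DMSO and given as twofold serial dilutions from 1024 down to 1, with a final inoculum of 10^5 CFU/mL. Plates were incubated 48 h at 35 °C. MIC was the lowest concentration preventing visible growth. Growth control was drug-free inoculated broth.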

Escherichia coli = assay: Antimicrobial activity against Escherichia coli ATCC 25922; procedure, shortened: as §1
Candida albicans = assay: Antimicrobial activity against Candida albicans ATCC 10231
Procedure, shortened: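 Yeast was subcultured on Sabouraud dextrose agar for 24 h at 35 °C. It was then tested by NCCLS M27-A broth microdilution in RPMI 1640 buffered with MOPS, pH 7.0. DMSO solutions were diluted twofold from 1024 […]. Final inoculum was 0.5×10^3–2.5×10^3 CFU/mL, read after 48 h at 35 °C. MIC was the lowest concentration visibly inhibiting growth.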

| SMILES | MIC (Staphylococcus aureus) [µg/mL] | MIC (Escherichia coli) [µg/mL] | MIC (Candida albicans) [µg/mL] |
| --- | --- | --- | --- |
| Cc1cc(C)c(C/C(=N\OC(=O)c2ccccc2)c2cc3ccccc3o2)c(C)c1 | 4 (≈ 10.1 µM) | 32 (≈ 80.5 µM) | 64 (≈ 161 µM) |
| Cc1cc(C)c(C/C(=N/OCC(=O)NN)c2cc3ccccc3o2)c(C)c1 | 256 (≈ 701 µM) | 64 (≈ 175 µM) | 32 (≈ 87.6 µM) |
| Cc1cc(C)c(CC(=O)CSC#N)c(C)c1 | 256 (≈ 1100 µM) | 256 (≈ 1100 µM) | 32 (≈ 137 µM) |
| Cc1cc(C)c(C/C(=N/O)c2cc3ccccc3o2)c(C)c1 | 128 (≈ 436 µM) | 128 (≈ 436 µM) | 128 (≈ 436 µM) |
| Cc1cc(C)c(CC(O)c2cc3ccccc3o2)c(C)c1 (stereo unspecified) | 128 (≈ 457 µM) | 128 (≈ 457 µM) | 64 (≈ 228 µM) |
| Cc1cc(C)c(C/C(=N/NC(N)=O)c2cc3ccccc3o2)c(C)c1 | 128 (≈ 382 µM) | 64 (≈ 191 µM) | 64 (≈ 191 µM) |
| CO/N=C(\Cc1c(C)cc(C)cc1C)c1cc2ccccc2o1 | 256 (≈ 833 µM) | 128 (≈ 416 µM) | 64 (≈ 208 µM) |
| Cc1cc(C)c(CC(O)CCl)c(C)c1 (stereo unspecified) | 128 (≈ 602 µM) | 64 (≈ 301 µM) | 32 (≈ 150 µM) |
| Cc1cc(C)c(CC(=O)CCl)c(C)c1 | 16 (≈ 75.9 µM) | 64 (≈ 304 µM) | 16 (≈ 75.9 µM) |
| CCOC(=O)CO/N=C(\Cc1c(C)cc(C)cc1C)c1cc2ccccc2o1 | 256 (≈ 675 µM) | 256 (≈ 675 µM) | 256 (≈ 675 µM) |
| Cc1cc(C)c(C/C(=N\OC(=O)Cc2ccccc2)c2cc3ccccc3o2)c(C)c1 | 256 (≈ 622 µM) | 128 (≈ 311 µM) | 128 (≈ 311 µM) |
| OC(Cn1cncn1)(Cn1cncn1)c1ccc(F)cc1F [FLUCONAZOLE] | – | – | 0.25 (≈ 0.816 µM) |
| C[C@@H](O)[C@H]1C(=O)N2C(C(=O)O)=C(S[C@@H]3CN[C@H](C(=O)N(C)C)C3)[C@H](C)[C@H]12 [MEROPENEM] | 1 (≈ 2.61 µM) | 0.125 (≈ 0.326 µM) | – |
